# Activity calls are given as the source filed them. The rule behind the calls is not given here.
# Columns and labels:
# [1] = Mutagenicity in Salmonella typhimurium TA100 in presence of rat S9 fraction by Ames test; format: toxicity, subcellular; conditions: salmonella enterica subsp. enterica serovar typhimurium
# How it was run: (§1)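 Ames bacterial mutagenicity test in S. typhimurium TA98 and TA100. Run with and without metabolic activation by rat S9 fraction.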
# [2] = Mutagenicity in Salmonella typhimurium TA98 in absence of rat S9 fraction by Ames test; format: toxicity; conditions: salmonella enterica subsp. enterica serovar typhimurium; how it was run: as §1
# [3] = Mutagenicity in Salmonella typhimurium TA100 in absence of rat S9 fraction by Ames test; format: toxicity; conditions: salmonella enterica subsp. enterica serovar typhimurium; how it was run: as §1
# [4] = Intrinsic clearance in rat hepatocytes assessed per million cells at 1 uM measured after 2 to 60 mins by LC-MS/MS analysis; format: ADME, cell-based, Hepatocyte; conditions: read-out: CLH
# How it was run: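 Rat hepatocyte incubation of the compound; intrinsic clearance measured after incubation.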
# [5] = Octanol-phosphate buffer partition co-efficient, log D of the compound at pH 7.4 after 2 hrs by LC-MS/MS-based shake flask method; format: physicochemical
# How it was run: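 Distribution between octanol and water at pH 7.4.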
# [6] = Passive apparent permeability across apical to basolateral side in human Caco2 cells at pH 6.5; format: ADME, cell-based; conditions: Caco-2, pH 6.5
# How it was run: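 Passive permeability across Caco-2 monolayers, measured in the A to B direction at pH 6.5.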
# [7] = Mutagenicity in Salmonella typhimurium TA98 in presence of rat S9 fraction by Ames test; format: toxicity, subcellular; conditions: salmonella enterica subsp. enterica serovar typhimurium; how it was run: as §1
# [8] = Intrinsic clearance in human hepatocytes assessed per million cells at 1 uM measured after 2 to 60 mins by LC-MS/MS analysis; format: ADME, cell-based, Hepatocyte; conditions: read-out: CLH
# [9] = biological target: T1, Arachidonate 5-lipoxygenase-activating protein (Homo sapiens) (UniProt P20292); test: Inhibition of FLAP in human whole blood assessed as reduction in calcium ionophore-stimulated LTB4 production preincubated for 4 hrs followed by calcium ionophore stimulation and measured after 20 mins by EIA; format: tissue-based
# T1 sequence (whole entry): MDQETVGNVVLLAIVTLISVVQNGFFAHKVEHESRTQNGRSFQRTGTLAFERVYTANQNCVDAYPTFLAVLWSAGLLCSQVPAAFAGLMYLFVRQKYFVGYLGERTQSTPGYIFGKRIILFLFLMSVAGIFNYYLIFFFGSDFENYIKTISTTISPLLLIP
# How it was run: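 Fresh human whole blood was incubated with compound for 4 h, then stimulated with calcium ionophore, and LTB4 production was measured as the 5-LO pathway read-out. IC50 was also converted to a free value: IC50 × (Fu/100), where Fu = 100 − human plasma protein binding (%).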
# [10] = Aqueous solubility of the compound in pH 7.4 phosphate buffer measured after 24 hrs by LC-MS/MS-based shake flask method; format: physicochemical
# [11] = biological target: T2, Prostaglandin G/H synthase 2 (Homo sapiens) (UniProt P35354); test: Activity at COX2 in human whole blood assessed as effect on LPS-induced PGE2 production preincubated for 15 mins followed by LPS-stimulation and measured after overnight incubation by EIA; format: tissue-based
# T2 sequence (whole entry): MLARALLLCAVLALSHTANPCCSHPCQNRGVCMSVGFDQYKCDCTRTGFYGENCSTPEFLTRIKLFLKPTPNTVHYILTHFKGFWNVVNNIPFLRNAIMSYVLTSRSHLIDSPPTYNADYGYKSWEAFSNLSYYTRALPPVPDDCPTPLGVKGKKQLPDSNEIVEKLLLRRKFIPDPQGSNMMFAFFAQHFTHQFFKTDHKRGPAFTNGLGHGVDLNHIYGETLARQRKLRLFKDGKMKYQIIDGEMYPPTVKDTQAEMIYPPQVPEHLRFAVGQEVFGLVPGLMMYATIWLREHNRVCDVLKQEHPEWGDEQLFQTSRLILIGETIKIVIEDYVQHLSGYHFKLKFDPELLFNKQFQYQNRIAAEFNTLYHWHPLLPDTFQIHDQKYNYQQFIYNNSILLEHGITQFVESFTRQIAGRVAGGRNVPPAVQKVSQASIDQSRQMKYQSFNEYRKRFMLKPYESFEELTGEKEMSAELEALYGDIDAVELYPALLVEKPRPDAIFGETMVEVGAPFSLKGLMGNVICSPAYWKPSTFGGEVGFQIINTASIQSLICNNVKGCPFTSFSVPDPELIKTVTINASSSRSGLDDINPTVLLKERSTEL
# Canis familiaris [12] = test: Ex vivo inhibition of FLAP in Beagle dog assessed as reduction in ionophore-stimulated LTB4 production at 0.9 mg/kg, po measured within 2.5 hrs relative to control; format: functional, Canis lupus familiaris
# How it was run: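 Two beagle dogs were given a single oral dose of 0.9 mg/kg. LTB4 production in calcium ionophore-stimulated blood was followed ex vivo over time and compared with pre-dose baseline.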
# Homo sapiens [13] = test: Suppression of urine LTE4 level in po dosed human administered as single dose; format: functional, organism-based
# How it was run: (§2)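 Endogenous urinary LTE4 measured relative to baseline in healthy volunteers. Subjects received an oral suspension as single doses of 25–1200 mg, or 60–600 mg once daily for 10 days.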
# Homo sapiens [14] = test: Suppression of calcium ionophore-stimulated LTB4 production in po dosed human blood administered as single dose; format: functional, organism-based
# How it was run: (§3)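 Fresh blood drawn from healthy volunteers dosed with an oral suspension. Single doses were 25–1200 mg (SAD). Multiple dosing was 60, 180, 300 or 600 mg once daily for 10 days (MAD). LTB4 was measured after ex vivo calcium ionophore stimulation, relative to baseline.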
# Canis familiaris [15] = test: Ex vivo inhibition of FLAP in po dosed Beagle dog assessed as reduction in ionophore-stimulated LTB4 production; format: functional, Canis lupus familiaris
# Canis lupus familiaris = species on record: Canis lupus familiaris; test: Inhibition of FLAP in dog whole blood assessed as reduction in calcium ionophore-stimulated LTB4 production; format: tissue-based
# Homo sapiens [16] = test: Suppression of urine LTE4 level in po dosed human administered daily for 10 days; format: functional, organism-based; how it was run: as §2
# THP-1 = test: Cytotoxicity against human THP1 cells assessed as reduction in cell viability measured after 48 hrs by resazurin assay; format: cell-based; conditions: THP-1, 48 h
# Homo sapiens [17] = test: Suppression of calcium ionophore-stimulated LTB4 production in human assessed as Cmin required to show >80% reduction in plasma LTB4 levels at 60 to 1200 mg, po administered as single dose measured after 24 hrs; format: functional
# Homo sapiens [18] = test: Suppression of calcium ionophore-stimulated LTB4 production in po dosed human blood administered daily for 10 days; format: functional, organism-based; how it was run: as §3
# Canis familiaris [19] = test: Ex vivo inhibition of FLAP in Beagle dog assessed as reduction in ionophore-stimulated LTB4 production at 0.02 to 0.2 mg/kg, po administered daily for 3 consecutive days measured 24 hrs post-last dose by LC-MS/MS analysis; format: functional, organism-based; conditions: Canis lupus familiaris
# How it was run: (§4)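 Beagle dogs were given oral doses once daily for 3 consecutive days at 0.02, 0.09 or 0.2 mg/kg (n=3 per dose). Blood was stimulated ex vivo with calcium ionophore, and LTB4 production was measured during dosing and up to 24 h after the last dose. Results were baseline-corrected, plotted with plasma concentration and reported as medians.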
# Canis familiaris [20] = test: Ex vivo inhibition of FLAP in Beagle dog assessed as reduction in ionophore-stimulated LTB4 production at 0.18 mg/kg, po on day1 and 0.09 mg/kg, po on day 3 measured after 4 to 9 hrs relative to control; format: functional, Canis lupus familiaris
# How it was run: (§5)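 Two beagle dogs were given two oral doses 48 h apart: 0.18 mg/kg on day 1 and 0.09 mg/kg on day 3. LTB4 production in calcium ionophore-stimulated blood was followed ex vivo after each dose, including 48 h after the second dose, and compared with baseline.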
# Canis familiaris [21] = test: Ex vivo inhibition of FLAP in Beagle dog assessed as reduction in LTE4 level in urine at 0.02 mg/kg, po administered daily for 3 consecutive days measured 24 hrs post-last dose by colorimetric method relative to control; format: functional; conditions: Canis lupus familiaris
# How it was run: (§6)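 Urinary LTE4 was measured at baseline and over the final 24 h of dosing in beagle dogs given oral doses once daily for 3 consecutive days (0.02, 0.09 or 0.2 mg/kg, n=3 per dose). Dogs with baseline uLTE4 below the LOQ were excluded. Inhibition was expressed relative to each dog's own baseline.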
# Canis familiaris [22] = test: Ex vivo reversible inhibition of FLAP in Beagle dog assessed as reduction in ionophore-stimulated LTB4 production at 0.18 mg/kg, po on day1 and 0.09 mg/kg, po on day 3 measured after 48 hrs; format: functional, organism-based; conditions: Canis lupus familiaris; how it was run: as §5
# Canis familiaris [23] = test: Ex vivo inhibition of FLAP in po dosed Beagle dog assessed as reduction in ionophore-stimulated LTB4 production administered daily for 3 consecutive days measured during compound dosing by LC-MS/MS analysis; format: functional, organism-based; conditions: Canis lupus familiaris; how it was run: as §4
# [24] = biological target: Prostaglandin G/H synthase 1 (Homo sapiens) (UniProt P23219); test: Activity at COX1 in human whole blood assessed as effect on […] production by EIA; format: tissue-based
# Prostaglandin G/H synthase 1 (Homo sapiens), sequence (P23219 whole entry): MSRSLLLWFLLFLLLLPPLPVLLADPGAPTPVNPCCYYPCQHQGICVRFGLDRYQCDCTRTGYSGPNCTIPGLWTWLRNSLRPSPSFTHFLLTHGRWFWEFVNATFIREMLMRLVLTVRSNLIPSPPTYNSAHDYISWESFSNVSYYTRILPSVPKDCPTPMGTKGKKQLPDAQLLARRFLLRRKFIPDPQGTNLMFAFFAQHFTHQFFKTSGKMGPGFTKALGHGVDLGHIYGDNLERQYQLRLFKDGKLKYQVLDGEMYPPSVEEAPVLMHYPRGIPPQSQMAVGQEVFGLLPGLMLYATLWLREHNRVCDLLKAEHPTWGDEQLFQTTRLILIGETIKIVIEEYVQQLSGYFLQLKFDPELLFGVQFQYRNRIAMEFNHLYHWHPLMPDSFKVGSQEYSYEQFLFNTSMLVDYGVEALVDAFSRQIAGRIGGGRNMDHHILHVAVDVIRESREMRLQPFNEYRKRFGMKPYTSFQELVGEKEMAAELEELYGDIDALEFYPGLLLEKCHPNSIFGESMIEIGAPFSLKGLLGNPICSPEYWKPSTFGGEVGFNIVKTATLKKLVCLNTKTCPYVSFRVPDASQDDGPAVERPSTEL
# HepG2 = test: Cytotoxicity against human HepG2 cells assessed as reduction in ATP depletion in presence of glucose/galactose; format: cell-based
# Canis familiaris [25] = test: Ex vivo inhibition of FLAP in Beagle dog assessed as reduction in LTE4 level in urine at 0.09 to 0.2 mg/kg, po administered daily for 3 consecutive days measured 24 hrs post-last dose by colorimetric method; format: functional, Canis lupus familiaris; how it was run: as §6
# [26] = biological target: T3, Arachidonate 5-lipoxygenase-activating protein (Homo sapiens, UniProt P20292); test: Inhibition of [3H]MK0591 binding to human FLAP expressed in […] cell membranes measured after 60 to 80 mins by microbeta scintillation counting method
# T3 sequence (P20292 whole entry): T1 sequence (whole entry)
Structure (SMILES),Activity [1],Activity [2],Activity [3],hepatocyte CLint at 1 µM [4] [µL/min/1e6 cells],logD at 2 h [5],Papp A→B [6] [×10⁻⁶ cm/s],Activity [7],hepatocyte CLint at 1 µM [8] [µL/min/1e6 cells],fIC50 [9] [nM],solubility thermodynamic at 24 h [10] [µM],IC50 [26] [nM],also measured
CCn1ncc(NC(=O)[C@@H]2CCCC[C@H]2C(=O)c2ccc(-c3cc(C)n[nH]3)cc2)c1C(N)=O,Toxic,Toxic,Toxic,8.6,2.9,9.2,Toxic,4.9,16,329,,
Cc1cc(-c2ccc(C(=O)[C@@H]3CCCC[C@H]3C(=O)Nc3cnn4c3C(=O)NCC4)cc2)n[nH]1,,,,,,,,,2,,,Activity [11]: inactive; %max (Canis familiaris [12]): >90%; Activity (Homo sapiens [13]): Dose-dependent effect; Activity (Homo sapiens [14]): Dose-dependent effect; fIC50 (Canis familiaris [15]): 0.1 nM; fIC50 (Canis lupus familiaris): 1 nM; Activity (Homo sapiens [16]): Dose-dependent effect; IC50 (THP-1): > 250000 nM; Cmin (Homo sapiens [17]): >15 nM; Activity (Homo sapiens [18]): Dose-dependent effect; inhibition (Canis familiaris [19]): inactive; %max (Canis familiaris [20]): >90%; inhibition in vivo at 0.02 mg/kg (Canis familiaris [21]): 60%; inhibition (Canis familiaris [22]): Active; inhibition (Canis familiaris [23]): Dose-dependent effect; Activity [24]: inactive; IC50 (HepG2): > 250000 nM; inhibition (INH) (Canis familiaris [25]): 100%
Cc1cc(-c2ccc(C(=O)[C@@H]3CCCC[C@H]3C(=O)Nc3cnn(C)c3C(=O)O)cc2)[nH]n1,,,,,0.2,0.21,,3.2,570,599,17,
Cc1cc(-c2ccc(C(=O)[C@@H]3CCCC[C@H]3C(=O)Nc3c(C(N)=O)n[nH]c3C)cc2)[nH]n1,,,,14.4,2.3,0.15,,6.7,,402,,
Cc1cc(-c2ccc(C(=O)[C@@H]3CCCC[C@H]3C(=O)Nc3c(C)nn(C)c3C(N)=O)cc2)n[nH]1,Toxic,Toxic,Toxic,5.7,2.6,1.4,Toxic,< 1,8,399,101,
Cc1cc(-c2ccc(C(=O)[C@@H]3CCCC[C@H]3C(=O)Nc3cnn(CC(N)=O)c3)cc2)[nH]n1,,,,,2.1,,,,487,496,241,

# Reference: ChEMBL document CHEMBL4393654, “Discovery and Early Clinical Development of an Inhibitor of 5-Lipoxygenase Activating Protein (AZD5718) for Treatment of Coronary Artery Disease” (J Med Chem, 2019)
